Experiments:
[1] = tested on: Human immunodeficiency virus 1; assay: Antiviral activity against HIV1 pNL4-3 harboring chimeric pTKD infected in TZM-bl cells after 72 hrs by luciferase assay; assay type: functional, organism-based; conditions: Human immunodeficiency virus 1, pNL4-3, TZM-bl
How it was run: (§1)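 TZM-bl cells (LTR-driven luciferase reporter) at 5 × 10^4 per well in RPMI 1640 with 10% dialyzed FBS. They were preincubated 16 h at 37°C with a range of 4′-Ed4T, d4T, 3TC or AZT, then infected with NL4-3-derived clones at MOI 0.01. After 72 h, lysates were read for luciferase, with uninfected background subtracted. EC50 is from % of no-drug signal, reported as mean ± SD of three experiments.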

[2] = tested on: Human immunodeficiency virus 1; assay: Antiviral activity against HIV1 pNL4-3 harboring Reverse transcriptase T165A mutant gene infected in TZM-bl cells after 72 hrs by luciferase assay; assay type: functional, organism-based; conditions: Human immunodeficiency virus 1, pNL4-3, TZM-bl; how it was run: as §1
[3] = tested on: Human immunodeficiency virus 1; assay: Antiviral activity against HIV1 pNL4-3 harboring Reverse transcriptase P119S mutant gene infected in TZM-bl cells after 72 hrs by luciferase assay; assay type: functional, organism-based; conditions: Human immunodeficiency virus 1, pNL4-3, TZM-bl; how it was run: as §1
[4] = tested on: Human immunodeficiency virus 1; assay: Antiviral activity against HIV1 pNL4-3 harboring Reverse transcriptase P119S/M184V mutant gene infected in TZM-bl cells after 72 hrs by luciferase assay; assay type: functional, organism-based; conditions: Human immunodeficiency virus 1, pNL4-3, TZM-bl; how it was run: as §1
[5] = tested on: Human immunodeficiency virus 1; assay: Antiviral activity against HIV1 pNL4-3 harboring Reverse transcriptase P119S/T165A/M184V mutant gene infected in TZM-bl cells after 72 hrs by luciferase assay; assay type: functional, organism-based; conditions: Human immunodeficiency virus 1, pNL4-3, TZM-bl; how it was run: as §1
[6] = tested on: Human immunodeficiency virus 1; assay: Antiviral activity against wild-type HIV1 pNL4-3 infected in TZM-bl cells by luciferase assay; assay type: functional, organism-based; conditions: Human immunodeficiency virus 1, pNL4-3, TZM-bl; how it was run: as §1
[7] = tested on: Human immunodeficiency virus 1; assay: Antiviral activity against HIV1 pNL4-3 harboring Reverse transcriptase T165A/M184V mutant gene infected in TZM-bl cells after 72 hrs by luciferase assay; assay type: functional, organism-based; conditions: Human immunodeficiency virus 1, pNL4-3, TZM-bl; how it was run: as §1
[8] = tested on: Human immunodeficiency virus 1; assay: Antiviral activity against HIV1 pNL4-3 harboring Reverse transcriptase M184V mutant gene infected in TZM-bl cells after 72 hrs by luciferase assay; assay type: functional, organism-based; conditions: Human immunodeficiency virus 1, pNL4-3, TZM-bl; how it was run: as §1
[9] = tested on: Human immunodeficiency virus 1; assay: Antiviral activity against HIV1 pNL4-3 harboring Reverse transcriptase P119S/T165A mutant gene infected in TZM-bl cells after 72 hrs by luciferase assay; assay type: functional, organism-based; conditions: Human immunodeficiency virus 1, pNL4-3, TZM-bl; how it was run: as §1
[10] = target: Human immunodeficiency virus type 1 reverse transcriptase (Human immunodeficiency virus 1, UniProt Q72547, M184V); assay: Inhibition of HIV1 Reverse transcriptase M184V mutant
How it was run: (§2)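 Steady-state inhibition of dTTP incorporation used 2.5 nM wild-type or mutant RT and 250 nM DNA/RNA 23-mer/36-mer primer/template. Apparent dTTP Km was measured across varied 4′-Ed4TTP or d4TTP to give Ki. Ki/Km(dTTP) served as the inhibition index.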

[11] = tested on: Human immunodeficiency virus type 1 reverse transcriptase (Human immunodeficiency virus 1), Q72547 [P119S]; assay: Ratio of Ki to Km for HIV1 Reverse transcriptase P119S mutant; how it was run: as §2
[12] = target: Human immunodeficiency virus type 1 reverse transcriptase (Human immunodeficiency virus 1, UniProt Q72547, M184V/P119S); assay: Inhibition of HIV1 Reverse transcriptase P119S/M184V mutant; how it was run: as §2
[13] = target: Human immunodeficiency virus type 1 reverse transcriptase (Human immunodeficiency virus 1, UniProt Q72547, T165A); assay: Inhibition of HIV1 Reverse transcriptase T165A mutant; how it was run: as §2
[14] = tested on: Human immunodeficiency virus type 1 reverse transcriptase (Human immunodeficiency virus 1), Q72547 [T165A]; assay: Ratio of Ki to Km for HIV1 Reverse transcriptase T165A mutant; how it was run: as §2
[15] = tested on: Human immunodeficiency virus type 1 reverse transcriptase (Human immunodeficiency virus 1), Q72547 [T165A,M184V]; assay: Ratio of Ki to Km for HIV1 Reverse transcriptase T165A/M184V mutant; how it was run: as §2
[16] = target: Human immunodeficiency virus type 1 reverse transcriptase (Human immunodeficiency virus 1) (UniProt Q72547); assay: Ratio of Ki to Km for wild-type HIV1 Reverse transcriptase; how it was run: as §2
[17] = target: Human immunodeficiency virus type 1 reverse transcriptase (Human immunodeficiency virus 1, UniProt Q72547, P119S); assay: Inhibition of HIV1 Reverse transcriptase P119S mutant; how it was run: as §2
[18] = target: Human immunodeficiency virus type 1 reverse transcriptase (Human immunodeficiency virus 1, UniProt Q72547, P119S/T165A); assay: Inhibition of HIV1 Reverse transcriptase P119S/T165A mutant; how it was run: as §2
[19] = target: Human immunodeficiency virus type 1 reverse transcriptase (Human immunodeficiency virus 1, UniProt Q72547, M184V/P119S/T165A); assay: Inhibition of HIV1 Reverse transcriptase P119S/T165A/M184V mutant; how it was run: as §2
[20] = tested on: Human immunodeficiency virus type 1 reverse transcriptase (Human immunodeficiency virus 1), Q72547 [P119S,M184V]; assay: Ratio of Ki to Km for HIV1 Reverse transcriptase P119S/M184V mutant; how it was run: as §2
[21] = tested on: Human immunodeficiency virus type 1 reverse transcriptase (Human immunodeficiency virus 1), Q72547 [P119S,T165A]; assay: Ratio of Ki to Km for HIV1 Reverse transcriptase P119S/T165A mutant; how it was run: as §2
[22] = tested on: Human immunodeficiency virus type 1 reverse transcriptase (Human immunodeficiency virus 1), Q72547 [M184V]; assay: Ratio of Ki to Km for HIV1 Reverse transcriptase M184V mutant; how it was run: as §2
[23] = target: Human immunodeficiency virus type 1 reverse transcriptase (Human immunodeficiency virus 1, UniProt Q72547, M184V/T165A); assay: Inhibition of HIV1 Reverse transcriptase T165A/M184V mutant; how it was run: as §2
[24] = target: Human immunodeficiency virus type 1 reverse transcriptase (Human immunodeficiency virus 1, UniProt Q72547); assay: Inhibition of wild-type HIV1 Reverse transcriptase
How it was run: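 Same steady-state dTTP incorporation reaction: 250 nM DNA 23-mer/RNA 36-mer primer/template, 2.5 nM RT, Tris-HCl pH 8.0/NaCl/MgCl2/DTT/BSA buffer, 37°C. The analog triphosphate inhibitor was added at various concentrations. Apparent dTTP Km was measured at each inhibitor level to derive Ki, and Ki/Km(dTTP) was used as an inhibition-efficiency index.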

[25] = tested on: Human immunodeficiency virus type 1 reverse transcriptase (Human immunodeficiency virus 1), Q72547 [P119S,T165A,M184V]; assay: Ratio of Ki to Km for HIV1 Reverse transcriptase P119S/T165A/M184V mutant; how it was run: as §2
[26] = tested on: Cc1cn([C@H]2C[C@H](O)[C@@H](COP(=O)(O)OP(=O)(O)OP(=O)(O)O)O2)c(=O)[nH]c1=O; assay: Ratio of Kcat to Km for HIV1 Reverse transcriptase P119S/T165A/M184V mutant; conditions: Human immunodeficiency virus 1
[27] = tested on: Cc1cn([C@H]2C[C@H](O)[C@@H](COP(=O)(O)OP(=O)(O)OP(=O)(O)O)O2)c(=O)[nH]c1=O; assay: Activity of HIV1 Reverse transcriptase P119S/T165A/M184V mutant; conditions: Human immunodeficiency virus 1
[28] = tested on: Cc1cn([C@H]2C[C@H](O)[C@@H](COP(=O)(O)OP(=O)(O)OP(=O)(O)O)O2)c(=O)[nH]c1=O; assay: Ratio of Kcat to Km for HIV1 Reverse transcriptase P119S mutant; conditions: Human immunodeficiency virus 1
[29] = tested on: Cc1cn([C@H]2C[C@H](O)[C@@H](COP(=O)(O)OP(=O)(O)OP(=O)(O)O)O2)c(=O)[nH]c1=O; assay: Activity of HIV1 Reverse transcriptase P119S mutant; conditions: Human immunodeficiency virus 1

Molecule: Cc1cn([C@H]2C[C@H](N=[N+]=[N-])[C@@H](CO)O2)c(=O)[nH]c1=O [ZIDOVUDINE]
- EC50 [1]: 8 nM
- EC50 [2]: 22 nM
- EC50 [3]: 17 nM
- EC50 [4]: 11 nM
- EC50 [5]: 53 nM
- EC50 [6]: 23 nM
- EC50 [7]: 24 nM
- EC50 [8]: 11 nM
- EC50 [9]: 26 nM

Molecule: Cc1cn([C@H]2C=C[C@@H](CO)O2)c(=O)[nH]c1=O [STAVUDINE]
- EC50 [1]: 1000 nM
- EC50 [2]: 1460 nM
- EC50 [3]: 1440 nM
- EC50 [4]: 1550 nM
- EC50 [5]: 1280 nM
- EC50 [6]: 1250 nM
- EC50 [7]: 1500 nM
- EC50 [8]: 1400 nM
- EC50 [9]: 2480 nM

Molecule: Cc1cn([C@H]2C=C[C@@H](COP(=O)(O)OP(=O)(O)OP(=O)(O)O)O2)c(=O)[nH]c1=O [STAVUDINE TRIPHOSPHATE]
- Ki [10]: 790 nM
- Ki/Km [11]: 2.1
- Ki [12]: 480 nM
- Ki [13]: 210 nM
- Ki/Km [14]: 2.1
- Ki/Km [15]: 2.7
- Ki/Km [16]: 5.3
- Ki [17]: 640 nM
- Ki [18]: 370 nM
- Ki [19]: 1050 nM
- Ki/Km [20]: 2.7
- Ki/Km [21]: 5.3
- Ki/Km [22]: 6.6
- Ki [23]: 300 nM
- Ki [24]: 630 nM
- Ki/Km [25]: 7

Molecule: Nc1ccn([C@@H]2CS[C@H](CO)O2)c(=O)n1 [LAMIVUDINE]
- EC50 [1]: > 60000 nM
- EC50 [2]: 1080 nM
- EC50 [3]: 470 nM
- EC50 [4]: > 60000 nM
- EC50 [5]: > 60000 nM
- EC50 [6]: 650 nM
- EC50 [7]: > 60000 nM
- EC50 [8]: > 60000 nM
- EC50 [9]: 2100 nM

Molecule: Human immunodeficiency virus type 1 reverse transcriptase (Human immunodeficiency virus 1) (from UniProt Q72547) P119S,T165A,M184V
- kcat/Km (10'-3/microM/s) [26]: 6
- Km [27]: 0.15 µM
- kcat [27]: 9 ×10⁻⁵ /s

Molecule: Human immunodeficiency virus type 1 reverse transcriptase (Human immunodeficiency virus 1) (from UniProt Q72547) P119S
- kcat/Km (10'-2/microM/s) [28]: 2.5
- Km [29]: 0.13 µM
- kcat [29]: 3.3 ×10⁻⁴ /s

Molecule: C=C[C@@]1(COP(=O)(O)OP(=O)(O)OP(=O)(O)O)C=C[C@H](n2cc(C)c(=O)[nH]c2=O)O1
- Ki [10]: 210 nM
- Ki/Km [11]: 0.85
- Ki [12]: 640 nM
- Ki [13]: 80 nM
- Ki/Km [14]: 0.8
- Ki/Km [15]: 6
- Ki/Km [16]: 0.45
- Ki [17]: 110 nM
- Ki [18]: 24 nM
- Ki [19]: 730 nM
- Ki/Km [20]: 3.6
- Ki/Km [21]: 0.34
- Ki/Km [22]: 1.7
- Ki [23]: 660 nM
- Ki [24]: 54 nM
- Ki/Km [25]: 4.9
